ChEMBL document CHEMBL3297742, “Tetrahydronaphthyridine and dihydronaphthyridinone ethers as positive allosteric modulators of the metabotropic glutamate receptor 5 (mGlu₅)” (J Med Chem, 2014)

Experiments:
[1] = target: Metabotropic glutamate receptor 5 (Rattus norvegicus) (UniProt P31424); test: Positive allosteric modulator activity at rat mGlu5 receptor expressed in HEK293 cells assessed as potentiation of glutamate-induced calcium mobilization at 30 uM by fluorescence assay relative to glutamate; format: functional, cell-based
How it was run: (§1)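 HEK293 cells stably expressing rat mGlu5, 15000 cells/well, grown overnight, loaded with 1 µM Fluo-4AM for 50 min at 37 °C in HBSS/20 mM HEPES/2.5 mM probenecid pH 7.4. Compound added, then an EC20 of glutamate 140 s later and an EC80 90–120 s after that. Fluorescence over basal normalized to maximal glutamate response (100 µM glutamate); compound at up to 30 µM; ≥3 independent determinations.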

[2] = target: T1, Metabotropic glutamate receptor 5 (Rattus norvegicus, UniProt P31424); test: Positive allosteric modulator activity at rat mGlu5 receptor expressed in HEK293 cells assessed as potentiation of glutamate-induced calcium mobilization by fluorescence assay; format: functional, cell-based; how it was run: as §1
[3] = test system: Plasma; test: (§2) Fraction unbound in rat plasma; format: ADME, cell-free
[4] = test system: Plasma; test: Fraction unbound in human plasma; format: ADME, cell-free
[5] = target: Metabotropic glutamate receptor 3 (Rattus norvegicus) (UniProt P31422); test: Negative allosteric modulator activity at rat mGlu3 receptor expressed in HEK293 cells assessed as negative cooperativity fold shift of glutamate concentration response curve for GIRK channel-mediated thallium flux at 10 uM treated 140s prior to glutamate challenge by fluorescence analysis; format: cell-based
How it was run: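 HEK293-GIRK cells expressing rat mGlu2, 3, 4, 6, 7 or 8, 15000 cells/well. Vehicle or 10 µM compound added, then 140 s later a glutamate CRC (L-AP4 for mGlu7) in thallium buffer (12 mM thallium sulfate, 10 mM HEPES). Thallium flux through GIRK read by fluorescence.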

[6] = target: T1, Metabotropic glutamate receptor 5; test: Partial antagonist activity at rat mGlu5 receptor expressed in HEK293 cells; format: cell-based
[7] = target: Metabotropic glutamate receptor 5 (Rattus norvegicus) (UniProt P31424); test: Partial antagonist activity at rat mGlu5 receptor expressed in HEK293 cells relative to glutamate; format: cell-based
[8] = as §2; format: ADME, cell-free

Chain of Metabotropic glutamate receptor 5 (Rattus norvegicus) (P31424 21-1203 limits assumed): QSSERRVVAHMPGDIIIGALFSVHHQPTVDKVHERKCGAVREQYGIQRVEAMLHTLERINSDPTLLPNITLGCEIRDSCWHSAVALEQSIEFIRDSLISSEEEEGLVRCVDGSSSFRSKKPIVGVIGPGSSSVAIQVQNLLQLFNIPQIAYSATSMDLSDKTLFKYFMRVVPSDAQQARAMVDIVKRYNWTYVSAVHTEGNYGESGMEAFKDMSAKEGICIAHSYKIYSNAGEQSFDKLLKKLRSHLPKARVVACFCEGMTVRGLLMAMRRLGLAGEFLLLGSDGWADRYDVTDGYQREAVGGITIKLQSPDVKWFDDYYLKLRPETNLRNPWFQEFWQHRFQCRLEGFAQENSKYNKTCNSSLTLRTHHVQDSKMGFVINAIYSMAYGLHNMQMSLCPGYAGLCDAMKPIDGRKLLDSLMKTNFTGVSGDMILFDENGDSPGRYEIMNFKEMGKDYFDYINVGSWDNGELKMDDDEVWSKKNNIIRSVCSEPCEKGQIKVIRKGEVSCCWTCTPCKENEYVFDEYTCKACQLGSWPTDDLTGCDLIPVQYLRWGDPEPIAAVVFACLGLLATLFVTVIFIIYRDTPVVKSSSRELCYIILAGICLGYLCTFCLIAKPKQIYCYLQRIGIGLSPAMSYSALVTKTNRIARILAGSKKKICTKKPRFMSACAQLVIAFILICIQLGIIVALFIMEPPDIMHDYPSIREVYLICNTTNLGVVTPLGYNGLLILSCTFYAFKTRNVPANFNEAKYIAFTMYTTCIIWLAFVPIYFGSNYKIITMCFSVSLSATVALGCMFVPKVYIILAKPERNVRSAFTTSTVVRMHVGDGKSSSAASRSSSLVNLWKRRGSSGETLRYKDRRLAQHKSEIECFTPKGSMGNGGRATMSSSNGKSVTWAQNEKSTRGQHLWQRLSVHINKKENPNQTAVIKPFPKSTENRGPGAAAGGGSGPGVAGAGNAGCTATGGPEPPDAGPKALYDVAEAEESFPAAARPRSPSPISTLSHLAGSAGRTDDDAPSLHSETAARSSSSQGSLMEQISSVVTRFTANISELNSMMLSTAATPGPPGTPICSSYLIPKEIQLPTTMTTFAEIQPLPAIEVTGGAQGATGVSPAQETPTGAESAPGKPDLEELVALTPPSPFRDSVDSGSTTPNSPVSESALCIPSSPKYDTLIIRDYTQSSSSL
T1 sequence (P31424 whole entry): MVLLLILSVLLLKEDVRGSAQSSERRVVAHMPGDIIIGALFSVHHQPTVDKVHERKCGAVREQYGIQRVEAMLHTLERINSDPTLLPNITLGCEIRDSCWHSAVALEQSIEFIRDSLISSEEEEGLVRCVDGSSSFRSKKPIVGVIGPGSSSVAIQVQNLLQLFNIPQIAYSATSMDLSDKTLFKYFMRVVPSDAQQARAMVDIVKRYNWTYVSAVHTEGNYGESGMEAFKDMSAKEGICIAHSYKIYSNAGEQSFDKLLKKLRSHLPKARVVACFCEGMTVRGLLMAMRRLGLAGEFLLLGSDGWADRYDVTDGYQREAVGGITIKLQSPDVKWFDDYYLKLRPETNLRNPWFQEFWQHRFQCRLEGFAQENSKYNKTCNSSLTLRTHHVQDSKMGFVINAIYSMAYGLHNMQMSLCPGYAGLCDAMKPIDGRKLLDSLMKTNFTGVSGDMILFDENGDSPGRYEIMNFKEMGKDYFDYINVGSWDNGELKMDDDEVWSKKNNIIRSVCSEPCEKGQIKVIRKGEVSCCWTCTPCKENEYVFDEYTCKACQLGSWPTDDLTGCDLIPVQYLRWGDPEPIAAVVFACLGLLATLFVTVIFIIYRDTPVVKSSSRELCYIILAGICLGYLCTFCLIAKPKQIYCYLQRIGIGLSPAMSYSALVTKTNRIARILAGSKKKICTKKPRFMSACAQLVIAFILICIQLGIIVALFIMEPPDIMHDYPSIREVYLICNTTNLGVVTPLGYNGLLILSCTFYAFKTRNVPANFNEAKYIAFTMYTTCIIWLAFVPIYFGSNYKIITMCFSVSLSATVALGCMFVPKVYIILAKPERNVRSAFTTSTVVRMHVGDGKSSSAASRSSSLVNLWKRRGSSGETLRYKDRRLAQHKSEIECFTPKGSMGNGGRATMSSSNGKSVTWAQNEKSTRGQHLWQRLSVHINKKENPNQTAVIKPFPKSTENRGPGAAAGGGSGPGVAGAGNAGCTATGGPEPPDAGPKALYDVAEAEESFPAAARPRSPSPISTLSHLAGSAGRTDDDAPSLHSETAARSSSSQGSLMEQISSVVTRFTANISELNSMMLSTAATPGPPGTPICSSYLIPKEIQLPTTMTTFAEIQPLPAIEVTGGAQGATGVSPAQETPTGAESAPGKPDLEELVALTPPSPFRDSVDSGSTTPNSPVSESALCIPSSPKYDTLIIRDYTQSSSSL
Chain of Metabotropic glutamate receptor 3 (Rattus norvegicus) (P31422 23-879 limits assumed): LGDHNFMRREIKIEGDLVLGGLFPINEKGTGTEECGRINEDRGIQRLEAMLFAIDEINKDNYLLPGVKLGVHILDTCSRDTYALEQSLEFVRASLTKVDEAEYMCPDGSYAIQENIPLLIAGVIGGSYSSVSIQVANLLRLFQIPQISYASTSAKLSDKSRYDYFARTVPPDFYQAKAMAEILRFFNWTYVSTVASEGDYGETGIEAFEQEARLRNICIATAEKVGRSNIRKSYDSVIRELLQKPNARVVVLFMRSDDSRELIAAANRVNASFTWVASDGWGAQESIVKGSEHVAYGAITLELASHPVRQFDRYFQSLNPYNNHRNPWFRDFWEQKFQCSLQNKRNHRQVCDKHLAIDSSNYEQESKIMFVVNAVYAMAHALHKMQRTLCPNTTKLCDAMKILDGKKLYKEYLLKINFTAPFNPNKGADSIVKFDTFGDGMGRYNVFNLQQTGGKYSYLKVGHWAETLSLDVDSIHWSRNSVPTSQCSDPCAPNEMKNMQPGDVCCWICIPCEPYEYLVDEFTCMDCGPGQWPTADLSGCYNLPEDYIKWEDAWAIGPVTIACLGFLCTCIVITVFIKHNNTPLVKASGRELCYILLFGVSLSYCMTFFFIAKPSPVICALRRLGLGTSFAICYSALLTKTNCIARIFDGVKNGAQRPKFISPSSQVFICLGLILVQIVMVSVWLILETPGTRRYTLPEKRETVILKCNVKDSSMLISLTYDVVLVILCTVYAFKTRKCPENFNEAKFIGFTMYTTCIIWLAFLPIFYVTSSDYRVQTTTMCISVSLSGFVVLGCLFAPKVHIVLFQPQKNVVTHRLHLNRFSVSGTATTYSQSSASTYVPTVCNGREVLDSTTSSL

Row | %max [1] | EC50 ([2]; read-out: EC50) | Activity [1] | Compound | other results
1 | 53% | 1.77 µM |  | O=C(c1ccc(F)cc1)N1CCc2ncc(COc3ccc(F)cc3)cc2C1 | 
2 |  |  | < 10% | O=C(C1CC1)N1CCc2ncc(OCc3cccc(F)c3)cc2C1 | 
3 |  |  | < 10% | O=C1NCCc2nc(OCc3ccc(Cl)cc3)ccc21 | 
4 | 50% | 0.212 µM |  | O=C1c2ccc(OCc3cccc(F)c3)nc2CCN1c1ccc(F)cn1 | Fu [3]: 0.025; Fu [4]: 0.01
5 | 59% | 0.595 µM |  | O=C1c2ccc(COc3cccc(F)c3)nc2CCN1c1ccc(F)cn1 | 
6 |  |  | < 10% | O=C1NCCc2cc(COc3ccccc3)cnc21 | 
7 |  |  | < 10% | CCCCOc1ccc2c(n1)CCN(c1ccc(F)cc1F)C2=O | 
8 | 39% | 2.47 µM |  | CC1(CN2CCc3nc(OCc4cccc(F)c4)ccc3C2=O)COC1 | 
9 | 38% | 1.15 µM |  | CC(C)CN1CCc2nc(COc3cccc(F)c3)ccc2C1=O | 
10 |  |  | < 10% | O=C1NCCc2nc(OCc3cccnc3)ccc21 | 
11 | 43% | 0.062 µM |  | O=C1NCCc2nc(OCc3cccc(Cl)c3)ccc21 | 
12 | 54% | 1.03 µM |  | O=C1NCCc2nc(OCc3ccccc3)ccc21 | EC50 ([2]; read-out: pEC50 (converted)): 1.05 µM
13 | 30% | 0.403 µM |  | O=C1c2cnc(COc3ccccc3)cc2CCN1c1ccc(F)cc1 | 
14 |  |  | < 10% | O=C1c2ccc(OCc3cccc(F)c3)nc2CCN1CC1CC1 | 
15 | 69% | 1.09 µM |  | O=C(c1ccc(F)cc1)N1CCc2ncc(COc3cccc(F)c3)cc2C1 | 
16 |  |  | < 10% | CN1CCc2cc(COc3ccccc3)cnc2C1=O | 
17 | 72% | 0.097 µM |  | O=C1c2ccc(COc3cccc(F)c3)nc2CCN1c1ccc(F)cc1 | fold change (FC) [5]: 0.2; Fu [3]: 0.029; Fu [4]: 0.014
18 | 30% | 1.63 µM |  | O=C(c1cccc(F)c1)N1CCc2ncc(OCc3cccc(F)c3)cc2C1 | 
19 |  |  |  | O=C(c1ccc(F)cc1)N1CCc2ncc(OCc3ccccc3)cc2C1 | IC50 [6]: 7.81 µM; Emin [7]: 53%
20 | 68% | 0.198 µM |  | O=C1c2ccc(COc3ccccc3)nc2CCN1c1ccc(F)cc1 | fraction unbound [8]: 0.036; Fu [4]: 0.021

Row | %max [1] | EC50 ([2]; read-out: EC50) | Activity [1] | Compound | other results
21 | 68% | 1.17 µM |  | O=C1NCCc2nc(OCc3ccccc3F)ccc21 | 
22 |  |  | < 10% | O=C1NCCc2nc(OCc3ccccc3Cl)ccc21 | 
23 | 38% | 0.118 µM |  | O=C1c2ccc(OCc3cccc(F)c3)nc2CCN1c1ccc(F)cc1 | 
24 |  |  | < 10% | CN1CCc2nc(COc3cccc(F)c3)ccc2C1=O | 
25 | 36% | 3.17 µM |  | O=C1c2ccc(OCc3cccc(F)c3)nc2CCN1Cc1ccccc1 | 
26 |  |  | < 10% | CC(C)CN1CCc2nc(OCc3cccc(F)c3)ccc2C1=O | 
27 |  |  | < 10% | O=C1NCCc2cc(COc3ccccc3)ncc21 | 
28 |  |  | < 10% | O=C(c1ccccc1)N1CCc2ncc(OCc3ccccc3)cc2C1 | 
29 |  |  | < 10% | CCCCOc1ccc2c(n1)CCNC2=O | 
30 | 36% | 0.444 µM |  | O=C1c2ccc(OCc3cccc(F)c3)nc2CCN1CC1CCC1 | 
31 | 23% | 2.77 µM |  | O=C1c2ccc(OCc3ccccc3)nc2CCN1Cc1ccccc1 | 
32 |  |  | < 10% | C[C@@H](N1CCc2cc(COc3ccccc3)cnc2C1=O)C(C)(C)C | 
33 |  |  | < 10% | O=C1NCCc2nc(OCc3ccccn3)ccc21 | 
34 | 69% | 0.64 µM |  | O=C(c1ccc(F)cc1)N1CCc2ncc(COc3ccccc3)cc2C1 | 
35 |  |  | < 10% | O=C1c2ccc(OCc3ccccc3)nc2CCN1Cc1ccccn1 | 
36 | 81% | 0.538 µM |  | O=C1c2ncc(COc3ccccc3)cc2CCN1c1ccc(F)cc1 | fold change (FC) [5]: 0.3; Fu [3]: 0.11; Fu [4]: 0.096
37 |  |  | < 10% | CN1CCc2cc(COc3ccccc3)ncc2C1=O | 
38 |  |  | < 10% | CC(N1CCc2cc(COc3ccccc3)ncc2C1=O)C(C)(C)C (stereo not drawn) | 
39 |  |  | < 10% | CN1CCc2nc(OCc3cccc(F)c3)ccc2C1=O | 

Row | Compound | %max [1] | EC50 ([2]; read-out: EC50) | Activity [1] | other results
40 | O=C1NCCc2nc(COc3cccc(F)c3)ccc21 | 34% | > 10 µM |  | 
41 | O=C1c2ccc(COc3cccc(F)c3)nc2CCN1Cc1ccccc1 | 38% | > 10 µM |  | 
42 | O=C1NCCc2nc(COc3ccccc3)ccc21 | 43% | > 10 µM |  | 
43 | O=C1c2ccc(COc3cccc(F)c3)nc2CCN1CC1CC1 | 33% | > 10 µM |  | 
